High-throughput results from PubChem BioAssay.
The list is not random: actives were taken first. Their share in the collection is about 0.6%.
PMI act satM6P: human PMI activators, high substrate, primary screen, biochemical, fluorescence intensity, near-saturating mannose 6-phosphate. AID 1216, 2008. coupled PMI enzyme assay, resazurin fluorescence, 20 min; active compounds read high; 1 = untreated enzyme, 0 = substrate-free blank. Mannose-6-phosphate isomerase (Homo sapiens), P34949. actives 0.34% (n = 190,000). activation factor at 20 µM;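 active means activation factor of 2 or more at 20 µM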
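Test system: human phosphomannose isomerase with PGI, G6PDH, diaphorase coupling enzymes; Amount: PMI at 15 ng/mL final; Reagent: Mannose-6-phosphate 1.0 mM (near-saturating) plus 0.22 mM NADP+; Timing: 20 min, room temperature; Technique: resorufin fluorescence at Ex 544/Em 590 nm; Dosing: 20 µM single dose.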
TNAP inh noacc: human TNAP enzyme inhibitors, primary screen, biochemical, luminescent, no phosphate acceptor, uHTS | Alkaline phosphatase, tissue-nonspecific isozyme (Homo sapiens), P05186 | purified TNAP, CDP-star luminescence, 30 min | inhibition, % at 20 µM | actives 0.26% (n = 200,000);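 active means tissue-nonspecific alkaline phosphatase inhibition above about 50% at 20 µM in the single-dose screen, limit read from the data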;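 further: 0% = DMSO negative control and 100% = EDTA positive control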
Target sequence (P05186 whole entry, looked up): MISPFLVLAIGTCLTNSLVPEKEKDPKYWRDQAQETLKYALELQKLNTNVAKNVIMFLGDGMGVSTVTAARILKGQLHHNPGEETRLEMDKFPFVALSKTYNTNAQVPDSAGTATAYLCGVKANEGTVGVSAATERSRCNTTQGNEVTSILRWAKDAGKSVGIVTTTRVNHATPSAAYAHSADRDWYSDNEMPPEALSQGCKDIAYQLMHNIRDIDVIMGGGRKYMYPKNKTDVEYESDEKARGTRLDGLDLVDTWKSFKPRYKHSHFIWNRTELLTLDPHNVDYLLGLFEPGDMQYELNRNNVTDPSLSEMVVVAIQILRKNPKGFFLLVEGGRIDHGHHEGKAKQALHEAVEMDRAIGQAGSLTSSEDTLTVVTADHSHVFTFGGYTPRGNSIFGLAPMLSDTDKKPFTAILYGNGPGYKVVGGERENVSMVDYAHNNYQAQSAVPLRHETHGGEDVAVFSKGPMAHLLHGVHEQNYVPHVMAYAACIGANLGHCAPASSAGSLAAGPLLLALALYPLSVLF
PMI act: activators of human PMI, primary screen, biochemical, fluorescence intensity, near-Km mannose 6-phosphate | activation factor at 20 µM | purified human PMI, coupled resazurin fluorescence, 20 min; active compounds read high; 1 = vehicle control, 0 substrate-free wells | actives 0.005% (n = 190,000);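 active means activation factor of 2 or more at 20 µM, relative to plate controls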
TNAP act hi DEA: TNAP activators at high phosphate acceptor level, primary screen, biochemical, luminescence, uHTS; Alkaline phosphatase, tissue-nonspecific isozyme (Homo sapiens), P05186; purified TNAP, CDP-star luminescence, 1 M DEA, 30 min; active compounds read high; 0 = EDTA background, 1 = DMSO-only activity; activation factor at 20 µM; 200,000 tested, under 10 active; AID 1136, 2008;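 active means activation factor at least 2 at 20 µM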
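Test system – human TNAP · Doses – 20 µM single point · Incubation – 30 min, room temperature · Signal – luminescent substrate turnover signal · Read-out basis – activation factor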
TNAP inh hi DEA: human TNAP enzyme inhibitors, primary screen, biochemical, luminescent, high phosphate acceptor level, uHTS; AID 1135, 2008; actives 0.03% (n = 200,000); Alkaline phosphatase, tissue-nonspecific isozyme (Homo sapiens), P05186; purified TNAP, CDP-star luminescence, 1 M DEA; inhibition, % at 20 µM;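 active means over 50% inhibition of tissue-nonspecific alkaline phosphatase at 20 µM in the single-dose screen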;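 further: plate controls were DMSO wells for no effect and EDTA-quenched wells as full inhibition for full effect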
* marks the source's active call; other numbers are inactive results; · = no result shown.

SMILES | PMI act satM6P | TNAP inh noacc | PMI act | TNAP act hi DEA | TNAP inh hi DEA
CS/C(=N\S(=O)(=O)c1ccccc1)c1ccccc1 | 2* | -2 | 1.7 | 0.9 | 8
C/C(=N/Nc1ccc(F)cc1)c1ccc(Cl)s1 | 2.3* | -4 | 1.4 | 0.9 | 6
COc1cc2cccc(OC)c(=O)c2c(O)c1OC | 1 | 11 | 0.9 | 1 | 1
COc1ccc(-c2cc(N3C(=O)Nc4ccccc4N3O)n[nH]2)cc1OC | 1.1 | 2 | 1.1 | 1 | 4
Cc1c([N+](=O)[O-])c([N+](=O)[O-])nn1CC(=O)N1CCOCC1 | 1 | -6 | 1.1 | 1 | -4
O=C1Nc2ccccc2N(O)N1c1cc(-c2ccccc2)[nH]n1 | 0.9 | 81* | 1 | 1 | -2
ClC(Cl)(c1nnnn1-c1ccccc1)c1nnnn1-c1ccccc1 | 0.6 | -8 | 0.4 | 1 | -1
Cc1ccc(-c2cc(C(=O)N/N=C/c3c[nH]c4ccccc34)[nH]n2)cc1 | 0.9 | 71* | 0.8 | 0.9 | 10
COc1ccc(-c2[nH]ncc2CN2CCC(OCc3ccccc3)CC2)c(F)c1 | 1 | 45 | 0.9 | 1.1 | -6
O=C1CCCC/C1=N\Nc1ccc(OCc2ccccc2)cc1 | 2.5* | 2 | 1.7 | 1 | 5
COc1ccc(OC)c(S(=O)(=O)Nc2cnc3ccccc3c2)c1 | 1 | 94* | 0.9 | 0.2 | 82*
CCOC(=O)c1c(C)c(/C=N/Nc2ccccc2)n(C)c1C | 2.5* | -3 | 1.7 | 1 | 4
O=C(O)c1cc(Br)ccc1NN=C1CCCCC1 | 2.9* | -10 | 1.8 | 0.9 | 6
COc1ccc(-c2nc3ccccc3nc2-c2ccccc2)cc1 | 1 | -11 | 0.9 | 1 | -4
COc1cc([N+](=O)[O-])cc2cc(C(=O)N3CCCC3)c(=O)oc12 | · | 32 | · | 0.7 | 35
OC1CCN(C(=S)Nc2ccc(Oc3ccccc3)cc2)CC1 | 0.9 | -5 | 0.8 | 1 | -2
COC(=O)Cn1cc(/C=C(/C#N)C(=O)N2CCOCC2)c2ccccc21 | 0.9 | -1 | 0.9 | 1 | 1
CC1(CCc2ccccc2)NC(=S)N(c2ccccc2)N1 (stereo unspecified) | 2.8* | 4 | 1.5 | 1 | -4
COc1ccc(S(=O)(=O)Nc2ccc(O)c(Sc3ncn[nH]3)c2)cc1 | 0.9 | 79* | 0.9 | 0.9 | 5
CC(NC(=O)c1cc(S(=O)(=O)N(C)C)ccc1N1CCCC1)C1CC2CCC1C2 (stereo unspecified) | 1 | -13 | 1.1 | 1 | -3
O=C(N/N=C/c1c[nH]c2ccccc12)c1cc(-c2ccc(-c3ccccc3)cc2)n[nH]1 | 1 | 3 | 1 | 1 | -2
O=C(C1=C(O)C(=O)N(Cc2cccnc2)C1c1ccccn1)c1cccs1 (stereo unspecified) | 1 | -2 | 1.2 | 1 | 1
Clc1cccc(N/N=C/c2ccncc2)c1 | 1.2 | -10 | 1.1 | 1 | 0
N#Cc1ccccc1NC(=O)CSc1ccc([N+](=O)[O-])cn1 | 2.6* | -14 | 1.8 | 1 | -4
CC1CCCN(C(=O)CSc2nc3ncccc3[nH]2)C1 (stereo unspecified) | 1 | 53* | 0.9 | 1 | -5
SMILES | PMI act satM6P | TNAP inh noacc | PMI act | TNAP act hi DEA | TNAP inh hi DEA
COc1ccc(/C=N/OCC(=O)N2CCCC2)c(OC)c1 | 0.9 | -4 | 1 | 1 | -4
Cc1ccc(N2C(=O)[C@@H]3[C@H](C2=O)C2CCCN2[C@@H]3C(=O)c2ccccc2)cc1 (stereo partly specified) | 2* | -12 | 1.5 | 1.1 | -6
Cc1ccc(N/N=C2\CCS(=O)(=O)c3sccc32)cc1 | 2.8* | -16 | 1.8 | 1 | -4
O=C(CN1CCN(CCN2C(=O)c3cccc4cccc(c34)C2=O)CC1)c1ccc(F)cc1 | 1.6 | 17 | 1.4 | 0.8 | 21
COc1ccc(-c2[nH]ncc2CN2CCC(N3CCSCC3)CC2)c(F)c1 | 1 | 75* | 0.9 | 1.1 | -6
O=C(COC(=O)Cc1ccccc1F)Nc1ccc(F)cc1F | 1 | -12 | 0.9 | 1.1 | -5
O=S(=O)(/N=C(/Sc1ccccc1)c1ccccc1)c1ccccc1 | 1.1 | 17 | 1 | 1.1 | -5
Cc1ccc(C(=O)NCC(=O)O)o1 | 1 | -7 | 1.1 | 1 | -5
COc1ccc(Cc2nn3c(-c4ccccc4OC)nnc3s2)cc1 | 0.9 | 59* | 0.9 | 1.1 | -7
COc1ccc(-c2cc3nnc(-c4ccccc4)nc3s2)cc1 | 2.5* | -6 | 1.6 | 1 | -2
COc1ccc(-c2[nH]ncc2CN2CCCO2)c(F)c1 | 1 | 64* | 1 | 1.1 | -8
CCC1(c2ccc(Cl)cc2)NC(=S)N(c2ccc(C)cc2)N1 (stereo unspecified) | 1.9 | 8 | 1.3 | 1 | 3
O=C(O)c1sc2cc(C(F)(F)F)cnc2c1-c1ccccc1 | 1.1 | -7 | 1 | 1 | -1
COc1ccc(C)cc1S(=O)(=O)Nc1cccnc1 | 0.9 | 85* | 1 | 0.4 | 64*
O=C(NCC(O)c1ccc([N+](=O)[O-])cc1)c1cccc(S(=O)(=O)N2CCCC2)c1 (stereo unspecified) | 0.9 | -3 | 0.9 | 1 | -1
Cc1cccc(NC(=S)NCCc2ccc3c(c2)OCCO3)c1C | 0.9 | -4 | 1 | 1 | -4
Cn1c(N)c(C(=O)COC(=O)[C@@H]2CCCN2S(=O)(=O)c2ccc(Cl)cc2)c(=O)n(C)c1=O | 1 | -3 | 1 | 1 | -4
COc1ccc(N(CC(=O)N2CCN(c3ccc(Cl)cc3)CC2)S(=O)(=O)c2c(C)n[nH]c2C)cc1 | 1 | -5 | 1 | 1 | 4
CCOC(=O)c1cc[nH]c1C | 1 | -19 | 0.9 | 1.1 | -5
O=C(CSc1ncn[nH]1)NCCC(c1ccccc1)c1ccccc1 | 1 | 55* | 1 | 0.5 | 51*
COCC1CCN(Cc2cn[nH]c2-c2ccc(OC)cc2F)C1 (stereo unspecified) | · | 74* | · | 1 | -3
CC/C(=C/c1sc2ccc(C)cc2[n+]1CCCS(=O)(=O)[O-])SC | 2.7* | -5 | 1.9 | 1 | 1
O=C(CSc1ncn[nH]1)Nc1nc(-c2ccccc2)cs1 | 1.1 | 84* | 1.1 | 1.1 | -8
CCOC(=O)CON1C(=O)c2ccccc2C1=O | 1 | -8 | 1 | 1 | -3
